The values below come from article PMC4472004 (Molecular cancer therapeutics, 2014).

For assay [1], the target named is PSMA receptor on PC3pip cells (Homo sapiens, UniProt Q04609). Put plainly: Competitive binding assay. The procedure, abridged:
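PC3pip cells (PSMA-transduced PC3; RPMI-1640 with 2 mmol/L L-glutamine and 10% FBS, 37°C, 5% CO2), 5 × 10^5 per tube, incubated 1 h at 37°C with varying test compound concentrations plus 12 nmol/L [3H]-methyl-cysteine urea PSMA radioligand. Cells pelleted at 3,000 × g for 5 min at 4°C and washed 3× with cold PBS. Bound radioactivity by scintillation counting; IC50 from curve fitting.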

The test system of the next assay is PC3pip tumors. Put plainly: In vivo NIR imaging. Also noted: species or system mice. The conditions noted are these: coinjection; up to 1,000-fold excess of Cys-CO-Glu or PSMA-1; 100-fold excess of ZJ-MCC-Ahx-YYYG.

Sequence of PSMA receptor on PC3pip cells (Q04609 whole entry): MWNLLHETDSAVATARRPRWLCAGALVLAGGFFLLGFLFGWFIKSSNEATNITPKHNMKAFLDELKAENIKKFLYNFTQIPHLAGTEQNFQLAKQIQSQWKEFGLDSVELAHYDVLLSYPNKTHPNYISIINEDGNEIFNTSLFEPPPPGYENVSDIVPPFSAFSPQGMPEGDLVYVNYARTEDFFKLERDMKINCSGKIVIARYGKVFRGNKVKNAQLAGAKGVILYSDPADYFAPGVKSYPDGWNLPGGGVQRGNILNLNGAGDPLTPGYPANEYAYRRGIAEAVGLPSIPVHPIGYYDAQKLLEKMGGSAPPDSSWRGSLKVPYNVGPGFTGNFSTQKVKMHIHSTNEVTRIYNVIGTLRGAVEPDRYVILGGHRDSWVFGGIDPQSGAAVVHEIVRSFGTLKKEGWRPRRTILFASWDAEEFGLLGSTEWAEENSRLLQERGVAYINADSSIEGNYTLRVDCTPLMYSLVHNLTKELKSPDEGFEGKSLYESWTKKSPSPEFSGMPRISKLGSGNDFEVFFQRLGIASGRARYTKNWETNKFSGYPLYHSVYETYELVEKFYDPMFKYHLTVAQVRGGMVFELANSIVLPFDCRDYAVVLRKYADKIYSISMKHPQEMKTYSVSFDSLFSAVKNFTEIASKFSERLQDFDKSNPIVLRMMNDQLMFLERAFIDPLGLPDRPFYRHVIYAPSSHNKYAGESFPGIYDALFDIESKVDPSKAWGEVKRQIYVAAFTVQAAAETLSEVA

Take `NCCCC[C@H](NC(=O)N[C@@H](CCC(=O)O)C(=O)O)C(=O)O` [Cys-CO-Glu, (S)-2-(3-((S)-5-amino-1-carboxypentyl)ureido)pentanedioic acid]: the IC50 in assay [1] was found to be 9.93 ± 0.07 nM. In the assay on PC3pip tumors, the “effectiveness as in vivo competitor of the PSMA-1–NIR probes” value was “unable to achieve effective competition”.
As for “Glu-CO-Glu'-Amc-Ahx-Glu-Glu-Glu-Lys-NH2 [PSMA-1]”, in assay [1] (ratio of IC50 values), the “binding affinity better than the parent ligand Cys-CO-Glu” value was determined as 4.3 fold. The “effectiveness as in vivo competitor of the PSMA-1–NIR probes” value in the assay on PC3pip tumors was “unable to achieve effective competition”.
